From PubChem BioAssay
TRPC4 act: activators of mouse TRPC4 channel; Q9QUQ5; HEK293 TRPC4beta/mu-opioid, Fluo4 calcium fluorescence; hits give high values; B-score at 10 µM; 310,000 compounds, 0.49% hits; AID 2237;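 active = B-score above 5 SD of library B-scores, and initial fluorescence ratio not above library mean plus 5 SD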;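 also: positive B-score marks a calcium rise read as TRPC4 activation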
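Material: TRPC4beta and mu-opioid receptor HEK293 stable cells | Incubation: 45 min room-temperature Fluo4 loading, 110 s read | Detection: Kinetic Fluo4 calcium fluorescence | Measure: Integrated baseline-normalised fluorescence ratio, converted to per-well B score | Benchmarks: Low control buffer alone, high control maximal DAMGO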
TRPC6 inhibitor: inhibitors of mouse TRPC6 channel. Q61143. HEK293-TRPC6, membrane potential dye, ACh-evoked depolarization; hits give low values. B-score at 10 µM. 310,000 compounds, 1.1% hits;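 active = B-score under library mean minus 3 SD, initial fluorescence not abnormally high, positive integrated signal ratio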;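 also: B-score derived from integrated fluorescence ratio over the kinetic read; more negative B-score means stronger inhibition of depolarization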
Target sequence (Q61143 whole entry, looked up): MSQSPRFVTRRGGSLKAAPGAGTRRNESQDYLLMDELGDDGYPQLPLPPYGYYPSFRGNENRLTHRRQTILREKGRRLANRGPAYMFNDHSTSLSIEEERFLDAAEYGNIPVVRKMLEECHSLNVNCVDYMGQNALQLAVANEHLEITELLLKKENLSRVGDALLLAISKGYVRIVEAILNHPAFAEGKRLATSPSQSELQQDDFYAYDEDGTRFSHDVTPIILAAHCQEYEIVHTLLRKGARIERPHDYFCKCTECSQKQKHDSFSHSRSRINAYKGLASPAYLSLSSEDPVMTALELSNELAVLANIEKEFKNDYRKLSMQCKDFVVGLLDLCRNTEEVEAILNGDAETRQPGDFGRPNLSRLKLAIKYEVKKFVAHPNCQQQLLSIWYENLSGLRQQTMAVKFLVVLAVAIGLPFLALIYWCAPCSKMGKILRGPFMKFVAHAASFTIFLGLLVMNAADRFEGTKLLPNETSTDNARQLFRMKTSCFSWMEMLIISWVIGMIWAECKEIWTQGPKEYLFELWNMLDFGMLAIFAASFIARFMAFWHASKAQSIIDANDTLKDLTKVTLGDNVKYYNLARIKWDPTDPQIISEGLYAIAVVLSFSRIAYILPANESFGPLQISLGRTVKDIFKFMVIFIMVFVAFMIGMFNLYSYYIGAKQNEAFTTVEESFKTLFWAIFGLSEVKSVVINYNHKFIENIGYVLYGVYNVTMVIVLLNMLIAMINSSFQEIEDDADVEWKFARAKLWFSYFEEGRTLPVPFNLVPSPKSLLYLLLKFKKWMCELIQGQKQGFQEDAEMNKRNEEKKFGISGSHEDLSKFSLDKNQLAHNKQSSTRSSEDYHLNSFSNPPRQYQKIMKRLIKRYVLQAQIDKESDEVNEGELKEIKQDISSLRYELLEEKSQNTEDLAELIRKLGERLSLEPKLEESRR
TRPC6 act: activators of mouse TRPC6 channel | B-score at 10 µM | 310,000 compounds, 0.13% hits | Q61143 | HEK293-TRPC6 membrane potential dye fluorescence; hits give high values;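 active = B-score of the integrated fluorescence ratio above library mean plus 3 SD, and starting fluorescence ratio within library mean plus 5 SD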;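 also: higher score means more depolarization so channel activation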
TRPC4 potent: TRPC4 (mouse) allosteric potentiation; HEK293 TRPC4beta/mu-opioid, DAMGO EC20, Fluo-4 Ca2+ flux; hits give high values; B-score at 10 µM; 310,000 compounds, 0.42% hits;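 active = B-score of calcium response area above 5 SD of library B-scores, with initial fluorescence ratio within 5 SD of library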
TRPC4 inh: blocks the mouse TRPC4 cation channel; Q9QUQ5; HEK293 TRPC4beta/mu-opioid, DAMGO-evoked Fluo4 calcium flux; hits give low values; B-score at 10 µM; 300,000 compounds, 0.39% hits; AID 2247;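 active = B-score over 3 SD under the library average, no early fluorescence shift, positive overall ratio signal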
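material = TRPC4beta/mu-opioid receptor HEK293 cell line | probe or stimulus = sequential submaximal and maximal DAMGO stimulation | compound dosing = one concentration per compound | measured by = Fluo4 Ca2+ flux fluorescence | evaluation = integrated fluorescence ratio relative to baseline, converted to per-well B score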
TRPC4 spec 2: mouse TRPC4 off-target activity of TRPC6 inhibitors, second screen; 920 compounds, 42% hits; inhibition, % at 10 µM; shares compounds with TRPC6 inhibitor; HEK293 TRPC4/MOR, membrane potential dye fluorescence; channel activated by saturating DAMGO dose;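 active = compounds whose fluorescence signal differed from control wells by over 3 SD, either direction, in both duplicate plates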
TRPC4 spec: selectivity of TRPC6 inhibitors: effect on mouse TRPC4. shares compounds with TRPC6 inhibitor. HEK293 TRPC4/mu-opioid, membrane potential fluorescence. activity change, negative = inhibition, % at 10 µM. 920 compounds, 61% hits;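 active = rise or fall in signal beyond 3 SD of buffer-only wells in both replicate plates, either sign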;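 also: integrated kinetic ratio of fluorescence range over baseline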
HEK293 MPD ctr 2-1: second check of TRPC6 inhibitor effects in parental HEK293 cells. shares compounds with TRPC6 inhibitor. parental HEK293 membrane potential dye fluorescence; maximal acetylcholine challenge after compound addition. signal change vs control, % at 10 µM. 920 compounds, 31% hits. AID 2779;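 active = membrane potential signal moving either way by over 3 SD of the maximum-effect control, in both duplicate plates, meaning non-specific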
HEK293 MPD ctr-1: checks TRPC6 inhibitor effects in parental HEK293 cells. 920 compounds, 60% hits. shares compounds with TRPC6 inhibitor. parental HEK293 membrane potential dye fluorescence. AID 2780. membrane potential signal change, % at 10 µM;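 active = membrane potential signal shifting up or down by more than 3 SD of buffer-only wells, on both duplicate plates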
HEK293 MPD ctr-2: counter-screen for TRPC6 modulators: effect in parental HEK293 cells. shares compounds with TRPC6 inhibitor. 2,400 compounds, 51% hits. AID 488924. membrane potential signal change, % at 10 µM. membrane potential dye fluorescence;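 active = membrane potential signal moves up or down beyond 5 SD from buffer-only wells, on both duplicate plates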
HEK293 MPD ctr 2-2: second check of TRPC6 modulator effects in parental HEK293 cells; shares compounds with TRPC6 inhibitor; 2,400 compounds, 14% hits; inhibition, % at 10 µM; AID 488926; membrane potential dye fluorescence; after compound, maximal acetylcholine stimulation;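 active = membrane potential signal drops by more than 5 SD from the mean control signal, in both duplicate plates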
TRPC4 ctr mod: tests whether TRPC6 modulators also affect mouse TRPC4; shares compounds with TRPC6 inhibitor; HEK293 TRPC4/mu-opioid, membrane potential fluorescence; percent change from control (negative = decrease, positive = increase), % at 10 µM; 2,400 compounds, 69% hits; AID 488927;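 active = membrane potential signal moved up or down beyond 5 SD of buffer control wells, in both duplicate plates, actives on both sides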
TRPC4 ctr inh 2: mouse TRPC4 off-target activity of TRPC6 modulators, second screen; shares compounds with TRPC6 inhibitor; HEK293 TRPC4/mu-opioid, membrane potential dye fluorescence; stimulated with maximal-effect DAMGO; inhibition, % at 10 µM; 2,400 compounds, 55% hits;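 active = drop in membrane potential signal beyond 5 SD of the control wells in both duplicate plates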;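 also: TRPC4 counter screen for TRPC6 hits run under conditions tuned for TRPC6 not TRPC4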
TRPC6 inh conf: mouse TRPC6 inhibitor confirmation. AID 488960. 3,300 compounds, 43% hits. shares compounds with TRPC6 inhibitor. inhibition, % at 10 µM. HEK293-TRPC6, membrane potential dye, ACh-evoked depolarization;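 active = fluorescence ratio falls more than 5 SD below the full-stimulation control mean, in both duplicate runs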;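 also: integrated fluorescence ratio of peak minus minimum over baseline after agonist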
TRPC6 act conf: confirmation of mouse TRPC6 activators | HEK293-TRPC6 membrane potential dye fluorescence, FDSS | activation, % at 10 µM | shares compounds with TRPC6 inhibitor | 2,800 compounds, 11% hits;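 active = ratio signal rise beyond 5 SD above unstimulated control wells' mean, seen in both duplicate runs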
Of the large screens only hits and unclear results are named; the others gave an inactive call (follow-up assays come after a bar, where shown). Only some compounds are listed: those with a hit (about 2.3% of all), similar ones and a draw of the others.

COc1ccc(NC2=Nc3cccc4cccc2c34)cc1	none
Nc1cccc(C(=O)NCCNC(=O)c2cccc(N)c2)c1	TRPC6 inhibitor -7.1 | TRPC4 spec 2 inactive | TRPC4 spec inactive | HEK293 MPD ctr 2-1 inactive | HEK293 MPD ctr-1 inactive | TRPC6 inh conf inactive | TRPC6 act conf inactive
CCN1CCN(Cc2ccc(NC(=O)CC3Oc4ccc(C)cc4NC3=O)cc2)CC1 (stereo not given)	none
CCOC(=O)N1CCN(C(=O)CN(c2cc(Cl)ccc2OC)S(=O)(=O)c2ccccc2)CC1	TRPC6 inhibitor -7.9 | TRPC4 spec 2 inactive | TRPC4 spec 7.5% | HEK293 MPD ctr 2-1 inactive | HEK293 MPD ctr-1 3.1% | TRPC6 inh conf inactive | TRPC6 act conf inactive
N#CCCN(CCC#N)C(=O)c1ccc(Cl)cc1	TRPC6 inhibitor -14 | HEK293 MPD ctr-2 inactive | HEK293 MPD ctr 2-2 inactive | TRPC4 ctr mod inactive | TRPC4 ctr inh 2 inactive | TRPC6 inh conf inactive | TRPC6 act conf inactive
O=C(OCC(=O)N1CCN(c2ccccc2)CC1)c1nc(Cl)ccc1Cl	none
C=CCn1c(SCCN2CCCC2)nc2c([nH]c3ccccc32)c1=O	TRPC6 inhibitor -8.6, TRPC4 potent 17 | HEK293 MPD ctr-2 inactive | HEK293 MPD ctr 2-2 inactive | TRPC4 ctr mod -18% | TRPC4 ctr inh 2 66% | TRPC6 inh conf 53% | TRPC6 act conf inactive
C[N+](C)(C)C/C=C1/COCO1	TRPC6 inhibitor -6.7 | TRPC4 spec 2 inactive | TRPC4 spec 0.5% | HEK293 MPD ctr 2-1 inactive | HEK293 MPD ctr-1 0.3% | TRPC6 inh conf inactive
C=CCOc1cccc(C2C(C(=O)c3ccco3)=C(O)C(=O)N2Cc2ccco2)c1 (stereo not given)	none
CCn1ccnc1CN1CCC(n2nccc2NC(=O)CCc2ccccc2)CC1	none
COc1cnc(-c2ccccn2)nc1Oc1cccc(Cl)c1	TRPC6 inhibitor -5.5 | HEK293 MPD ctr-2 inactive | HEK293 MPD ctr 2-2 inactive | TRPC4 ctr mod inactive | TRPC4 ctr inh 2 inactive | TRPC6 inh conf inactive | TRPC6 act conf inactive
COc1ccc(-n2c(SCCNCCO)nc3sc4c(c3c2=O)CCCC4)cc1	TRPC6 inhibitor -5.2 | HEK293 MPD ctr-2 -142% | HEK293 MPD ctr 2-2 inactive | TRPC4 ctr mod -34% | TRPC4 ctr inh 2 74% | TRPC6 inh conf 52% | TRPC6 act conf inactive
COc1cc2c(cc1OC)-c1cc3ccc4c(c3c[n+]1CC2)OCO4	TRPC6 inhibitor -7.4 | HEK293 MPD ctr-2 inactive | HEK293 MPD ctr 2-2 91% | TRPC4 ctr mod -194% | TRPC4 ctr inh 2 37% | TRPC6 inh conf 46% | TRPC6 act conf inactive
CCOC(=O)N1c2ccccc2Sc2ccccc21	none
CN1C2CCC1CC(NC(=O)CSCc1ccc(Cl)cc1Cl)C2 (stereo not given)	none
O=[N+]([O-])c1ccccc1S(=O)(=O)N1CCCC(C(F)(F)F)C1 (stereo not given)	TRPC6 inhibitor -5.1 | HEK293 MPD ctr-2 inactive | HEK293 MPD ctr 2-2 inactive | TRPC4 ctr mod inactive | TRPC4 ctr inh 2 inactive | TRPC6 inh conf inactive | TRPC6 act conf inactive
O=C1N/C(=N\S(=O)(=O)Cc2ccccc2)S/C1=C/c1cc([N+](=O)[O-])ccc1O	TRPC6 act 13 | HEK293 MPD ctr-2 177% | HEK293 MPD ctr 2-2 inactive | TRPC4 ctr mod 33% | TRPC4 ctr inh 2 inactive | TRPC6 inh conf inactive | TRPC6 act conf 122%
COCCNC(=O)C(c1cccs1)N(Cc1cccs1)C(=O)Cn1nnc2ccccc21 (stereo not given)	none
CC(C)C(O)(C#CCN1CCCC1)c1ccccc1 (stereo not given)	TRPC6 inhibitor -5.94 | HEK293 MPD ctr-2 inactive | HEK293 MPD ctr 2-2 64.5% | TRPC4 ctr mod 11.0% | TRPC4 ctr inh 2 inactive | TRPC6 inh conf 67.5%
N=c1n(Cc2ccccc2)c2ccccc2n1CC(O)COc1ccccc1 (stereo not given)	TRPC4 act 56, TRPC6 inhibitor -9.9 | TRPC4 spec 2 -6.5% | TRPC4 spec 56% | HEK293 MPD ctr 2-1 inactive | HEK293 MPD ctr-1 14% | TRPC6 inh conf 63%
CC1CCCN1CC#CC(O)(c1ccccc1)c1ccccc1 (stereo not given)	TRPC6 inhibitor -8.69, TRPC4 inh -7 | TRPC4 spec 2 inactive | TRPC4 spec 4.5% | HEK293 MPD ctr 2-1 -43.5% | HEK293 MPD ctr-1 8.2% | TRPC6 inh conf 81.9%
O=C(C[n+]1ccc(Cc2ccccc2)cc1)Nc1ccc([N+](=O)[O-])cc1Cl	TRPC6 inhibitor -7.6 | TRPC4 spec 2 inactive | TRPC4 spec -27% | HEK293 MPD ctr 2-1 inactive | HEK293 MPD ctr-1 -334% | TRPC6 inh conf inactive | TRPC6 act conf inactive
Cc1cc(C)n(-c2nc(NCCCN(C)C)c3c4c(sc3n2)COC(C)(C)C4)n1	TRPC6 inhibitor -7.6 | TRPC4 spec 2 inactive | TRPC4 spec -11% | HEK293 MPD ctr 2-1 inactive | HEK293 MPD ctr-1 -188% | TRPC6 inh conf inactive | TRPC6 act conf inactive
N#CC(c1cccc(Cl)c1)c1ccc2c(C(F)(F)F)cc(C(F)(F)F)nc2n1 (stereo not given)	TRPC6 inhibitor -10 | TRPC4 spec 2 inactive | TRPC4 spec 0.8% | HEK293 MPD ctr 2-1 inactive | HEK293 MPD ctr-1 0.4% | TRPC6 inh conf 75% | TRPC6 act conf inactive
COCCN(C(=O)Cn1nnc2ccccc21)C(C(=O)NC1CCCCC1)c1ccc(OC)cc1OC (stereo not given)	TRPC6 act 38 | HEK293 MPD ctr-2 818% | HEK293 MPD ctr 2-2 173% | TRPC4 ctr mod 163% | TRPC4 ctr inh 2 inactive | TRPC6 act conf 354%
